Data published in BindingDB's records for doi:10.1021/acs.jmedchem.9b00634 (2019).
*1 amine or outer side, *2 acyl side, *3 side chain or, on linkers, in order; H or OH if unused. Where a SMILES comes first, the peptide text is derived from it. The star is where a group is joined. NH(CH2)3O(βDGlc) = OC[C@H]1O[C@@H](OCCCN*)[C@H](O)[C@@H](O)[C@@H]1O; Glutaryl = O=C(CCCC(=O)[*:2])[*:1]

Key:
[1] = Binding affinity to GLUT1 in human PC3 cells assessed as cytotoxicity by measuring reduction in cell viability measured after 24 hrs by CCK8 assay
[2] = Binding affinity to GLUT1 in human MDA-MB-231 cells assessed as cytotoxicity by measuring reduction in cell viability measured after 24 hrs by CCK8 assay
[3] = Binding affinity to GLUT1 in human L02 cells assessed as cytotoxicity by measuring reduction in cell viability measured after 24 hrs by CCK8 assay
[4] = biological target: T1, Solute carrier family 2, facilitated glucose transporter member 1 (Homo sapiens, UniProt P11166); experiment: Binding affinity to GLUT1 in human A549 cells assessed as cytotoxicity by measuring reduction in cell viability measured after 24 hrs by CCK8 assay
T1 sequence (P11166 whole entry): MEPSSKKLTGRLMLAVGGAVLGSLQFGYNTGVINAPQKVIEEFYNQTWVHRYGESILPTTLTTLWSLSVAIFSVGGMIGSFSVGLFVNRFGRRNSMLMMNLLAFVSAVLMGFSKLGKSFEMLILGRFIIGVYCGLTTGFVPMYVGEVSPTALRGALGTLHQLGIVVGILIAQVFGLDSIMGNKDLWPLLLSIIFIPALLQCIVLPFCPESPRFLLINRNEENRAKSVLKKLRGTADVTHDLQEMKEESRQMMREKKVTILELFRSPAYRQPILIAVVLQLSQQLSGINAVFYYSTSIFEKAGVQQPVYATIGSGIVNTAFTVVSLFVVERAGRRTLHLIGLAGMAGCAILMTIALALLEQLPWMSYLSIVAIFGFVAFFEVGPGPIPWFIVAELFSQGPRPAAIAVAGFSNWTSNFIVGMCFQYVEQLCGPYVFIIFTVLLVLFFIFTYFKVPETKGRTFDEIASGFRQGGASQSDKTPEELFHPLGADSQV
Outline: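 Cells (A549, H460, H1437, PC-3, HGC-27, MDA-MB-231, HEK-293T, L-02) seeded at about 2×10^3/well and grown overnight. Treated 24 h with a peptide concentration series in serum-free medium. Viability by CCK-8; IC50 taken as 50% inhibition versus untreated cells. Average of three experiments, each in triplicate.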

[5] = Binding affinity to GLUT1 in human NCI-H460 cells assessed as cytotoxicity by measuring reduction in cell viability measured after 24 hrs by CCK8 assay
[6] = Binding affinity to GLUT1 in human HGC27 cells assessed as cytotoxicity by measuring reduction in cell viability measured after 24 hrs by CCK8 assay
[7] = Binding affinity to GLUT1 in human A549 cells assessed as cytotoxicity by measuring reduction in cell viability measured after 24 hrs by CCK8 assay
[8] = Binding affinity to GLUT1 in human NCI-H1437 cells assessed as cytotoxicity by measuring reduction in cell viability measured after 24 hrs by CCK8 assay

| SMILES | IC50 [1] [µM] | IC50 [2] [µM] | IC50 [3] [µM] | IC50 [4] [µM] | IC50 [5] [µM] | IC50 [6] [µM] | IC50 [7] [µM] | IC50 [8] [µM] |
| --- | --- | --- | --- | --- | --- | --- | --- | --- |
| CC[C@H](C)[C@H](NC(=O)[C@H](Cc1ccccc1)NC(=O)[C@H](CCCNC(=N)N)NC(=O)[C@H](C)NC(=O)[C@@H](NC(=O)[C@H](CO)NC(=O)[C@H](CCCNC(=N)N)NC(=O)[C@H](CCSC)NC(=O)[C@H](C)NC(=O)[C@H](CCCNC(=N)N)NC(=O)[C@H](Cc1ccccc1)NC(=O)[C@H](Cc1c[nH]c2ccccc12)NC(=O)CNC(=O)[C@H](CCCNC(=N)N)NC(=O)CCCC(=O)NCCCO[C@@H]1O[C@H](CO)[C@@H](O)[C@H](O)[C@H]1O)[C@@H](C)CC)C(=O)N[C@@H](C)C(=O)N[C@@H](CCCNC(=N)N)C(=O)N[C@@H](CCC(=O)O)C(=O)N[C@@H](CCCNC(=N)N)C(=O)N[C@@H](CC(C)C)C(=O)N[C@@H](CCCNC(=N)N)C(=O)N[C@@H](CCC(=O)O)C(=O)N[C@@H](Cc1cnc[nH]1)C(=O)N[C@@H](CC(C)C)C(=O)O ({NH(CH2)3O(βDGlc)-Glutaryl}-RGWFRAMRSIARFIARERLREHL-OH) | 6.9 | 10.1 | 25.9 | 9.6 | 8.5 | 12.6 | – | – |
| CC[C@H](C)[C@H](NC(=O)[C@H](Cc1ccccc1)NC(=O)[C@H](CCCNC(=N)N)NC(=O)[C@H](C)NC(=O)[C@@H](NC(=O)[C@H](CO)NC(=O)[C@H](CCCNC(=N)N)NC(=O)[C@H](CCSC)NC(=O)[C@H](C)NC(=O)[C@H](CCCNC(=N)N)NC(=O)[C@H](Cc1ccccc1)NC(=O)[C@H](Cc1c[nH]c2ccccc12)NC(=O)CNC(=O)[C@@H](N)CCCNC(=N)N)[C@@H](C)CC)C(=O)N[C@@H](C)C(=O)N[C@@H](CCCNC(=N)N)C(=O)N[C@@H](CCC(=O)O)C(=O)N[C@@H](CCCNC(=N)N)C(=O)N[C@@H](CC(C)C)C(=O)N[C@@H](CCCNC(=N)N)C(=O)N[C@@H](CCC(=O)O)C(=O)N[C@@H](Cc1cnc[nH]1)C(=O)N[C@@H](CC(C)C)C(=O)O (H-RGWFRAMRSIARFIARERLREHL-OH) | 15.6 | 10.5 | 12.6 | – | 12.9 | 12.5 | 14.3 | 16.5 |
